Common to all, as to type: functional, cell-based
For test [1], the system named is H9. As to the kind of experiment: Anti-HIV activity in H9 cell line; Not active. To be noted: Homo sapiens.
In test [2] the test system is HL-60. In words: Inhibition of human promyelocytic leukemic cell (HL-60) by […]-microculture tetrazolium assay. The procedure, abridged: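 HL-60 cells exposed 4 days to five or six concentrations of each nucleoside, in duplicate. Then PMS-XTT mixture (0.075 mM PMS with 1 mg/mL XTT) added for 6 h at 37 °C. Absorbance at 450 and 630 nm. Median inhibitory concentration (IC50) derived.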

Test [3] has as its system HL-60. As to the kind of experiment: Inhibition of human promyelocytic leukemic cell (HL-60) trypan blue exclusion assay. In a few lines:
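HL-60 growth inhibition by trypan blue exclusion, five or six concentrations per nucleoside, in duplicate. Median inhibitory concentration (IC50) derived.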

Test [4] deals with H9. In words: Compound was tested for anti-HIV activity in H9 cell line; Active. The following applies: Homo sapiens.
Test [5] concerns H9. In words: Compound was tested for anti-HIV activity in H9 cell line; Not active. To be noted: Homo sapiens.
The test system of another test is MT4. As to the kind of experiment: Compound was tested for anti-HIV activity in MT-4 cell line; Not active. To be noted: Homo sapiens.

The source made the active and inactive calls. No cut-off for these calls is given here. Bounds are passed on as bounds.

Consider `Cc1cn(C2OC(COC(=O)c3ccccc3)C(F)C2F)c(=O)[nH]c1=O` (centres undefined), for which, in the test with H9 [1], the result was inactive. Further, the IC50 in the test on HL-60 [2] and in the test on HL-60 [3] was greater than 1000 µM each time.
As to `Cc1cn([C@@H]2O[C@H](COC(c3ccccc3)(c3ccccc3)c3ccccc3)C[C@H]2F)c(=O)[nH]c1=O`, the result in the test with H9 [1] was inactive. Moreover, the IC50 in the test on HL-60 [2] and in the test on HL-60 [3] was greater than 1000 µM throughout.
On to `Cc1cn2c(nc1=O)O[C@H]1[C@H](O)[C@@H](COC(c3ccccc3)(c3ccccc3)c3ccccc3)O[C@H]12`, for which the outcome with H9 [1] was inactive. The IC50 with HL-60 [2] and in the test on HL-60 [3] was greater than 1000 µM in each case.
For the compound `Cc1cn(C2OC(COC(c3ccccc3)(c3ccccc3)c3ccccc3)C(N=[N+]=[N-])C2O)c(=O)[nH]c1=O` (centres undefined), the outcome in the test on H9 [1] was inactive. Moreover, the half-inhibitory concentration (IC50) with HL-60 [2] and with HL-60 [3] was greater than 1000 µM in each case.
Turning to `Cc1cn(C2CC(F)C(COS(C)(=O)=O)O2)c(=O)[nH]c1=O` (centres undefined), in the test with H9 [1], the result was inactive. The IC50 in the test with HL-60 [2] and with HL-60 [3] was greater than 1000 µM in each case.
For `Cc1cn([C@@H]2O[C@H](CO)C[C@H]2F)c(=O)[nH]c1=O`, the result in the test with H9 [1] was inactive. Also, the IC50 in the test with HL-60 [2] and in the test with HL-60 [3] was greater than 1000 µM each time.
`Cc1cn(C2OC(COC(c3ccccc3)(c3ccccc3)c3ccccc3)CC2F)c(=O)nc1-n1cncn1` (centres undefined): the result in the test with H9 [1] was inactive. In addition, the IC50 with HL-60 [2] and in the test with HL-60 [3] was greater than 1000 µM throughout.
With `Cc1cn([C@@H]2O[C@H](CO)[C@@H](F)[C@@H]2F)c(=O)[nH]c1=O`, in the test on H9 [1], the outcome was inactive. In addition, the IC50 in the test on HL-60 [2] and with HL-60 [3] was greater than 1000 µM throughout.
For the compound `Cc1cn([C@@H]2O[C@H](COC(c3ccccc3)(c3ccccc3)c3ccccc3)[C@H](O)[C@H]2N=[N+]=[N-])c(=O)[nH]c1=O`, the result in the test on H9 [1] was inactive. In addition, the IC50 in the test with HL-60 [2] and in the test on HL-60 [3] was greater than 1000 µM throughout.
Consider `Cc1cn2c(nc1=O)O[C@@H]1C[C@H]2O[C@@H]1COS(C)(=O)=O`, for which the outcome in the test on H9 [1] was inactive. The IC50 in the test on HL-60 [2] and with HL-60 [3] was greater than 1000 µM each time.
As to `Cc1cn2c(nc1=O)O[C@@H]1[C@H](F)[C@H]2O[C@@H]1COC(=O)c1ccccc1`, the result in the test with H9 [1] was inactive. For the same compound, the half-inhibitory concentration (IC50) in the test on HL-60 [2] and in the test with HL-60 [3] was greater than 1000 µM each time.
Take `Cc1cn([C@@H]2O[C@H](CO)[C@@H](O)[C@@H]2O)c(=O)[nH]c1=O`: the outcome in the test on H9 [1] was inactive. For the same compound, the half-inhibitory concentration (IC50) in the test on HL-60 [2] and in the test on HL-60 [3] was greater than 1000 µM throughout.
`Cc1cn([C@@H]2O[C@H](CO)C[C@H]2F)c(=O)nc1N`: the result in the test with H9 [1] was inactive. The IC50 with HL-60 [2] and in the test on HL-60 [3] was greater than 1000 µM throughout.
Consider `Cc1cn2c(nc1=O)O[C@H]1[C@H](OC(=S)n3ccnc3)[C@@H](COC(c3ccccc3)(c3ccccc3)c3ccccc3)O[C@H]12`, for which the outcome with H9 [1] was inactive. In addition, the IC50 in the test with HL-60 [2] and in the test with HL-60 [3] was greater than 1000 µM throughout.
Regarding `Cc1cn([C@@H]2O[C@H](CO)[C@@H](N=[N+]=[N-])[C@H]2F)c(=O)[nH]c1=O`, the outcome with H9 [1] was inactive. The IC50 in the test with HL-60 [2] and with HL-60 [3] was greater than 1000 µM each time.
For the compound `Cc1cn([C@@H]2O[C@H](COC(c3ccccc3)(c3ccccc3)c3ccccc3)[C@H](O)[C@H]2F)c(=O)[nH]c1=O`, in the test on H9 [1], the result was inactive. In addition, the IC50 in the test with HL-60 [2] and in the test on HL-60 [3] was greater than 1000 µM each time.
Turning to `Cc1cn([C@@H]2O[C@H](CO)[C@@H](F)[C@H]2N=[N+]=[N-])c(=O)[nH]c1=O`, the result in the test with H9 [1] was inactive. For the same compound, the IC50 in the test with HL-60 [2] and in the test on HL-60 [3] was greater than 1000 µM in each case.
With `Cc1cn(C2OC(CO)C[C@@H]2F)c(=O)[nH]c1=O` (some centres undefined), the result in the test on H9 [1] was inactive. Also, the IC50 in the test on HL-60 [2] and in the test on HL-60 [3] was greater than 1000 µM each time.
`Cc1cn([C@@H]2O[C@H](COC(=O)c3ccccc3)[C@@H](O)[C@@H]2F)c(=O)[nH]c1=O`: in the test on H9 [1], the result was inactive. Besides, the IC50 in the test with HL-60 [2] and in the test with HL-60 [3] was greater than 1000 µM throughout.
Consider `Cc1cn(C2OC(COC(c3ccccc3)(c3ccccc3)c3ccccc3)C(F)C2O)c(=O)[nH]c1=O` (centres undefined), for which, in the test with H9 [1], the outcome was inactive. Moreover, the IC50 with HL-60 [2] and in the test with HL-60 [3] was greater than 1000 µM each time.
For the compound `Cc1cn2c(nc1=O)O[C@@H]1C[C@H]2O[C@@H]1CO`, in the test with H9 [1], the result was inactive. Besides, the IC50 in the test with HL-60 [2] and in the test with HL-60 [3] was greater than 1000 µM throughout.
Regarding `Cc1cn([C@@H]2O[C@H](COC(c3ccccc3)(c3ccccc3)c3ccccc3)[C@@H]3O[C@@H]32)c(=O)[nH]c1=O`, in the test with H9 [1], the outcome was inactive. For the same compound, the IC50 with HL-60 [2] and with HL-60 [3] was greater than 1000 µM in each case.
Regarding `Cc1cn(C2OC(CO)C(F)C2F)c(=O)nc1N` (centres undefined), in the test on H9 [1], the result was inactive. Also, the IC50 – broadly, the concentration needed to halve the response being measured – in the test on HL-60 [2] amounted to 234 µM; with HL-60 [3], 123 µM.
Take `Cc1cn([C@H]2C[C@H](OS(C)(=O)=O)[C@@H](COS(C)(=O)=O)O2)c(=O)[nH]c1=O`: the outcome with H9 [1] was inactive. Moreover, the half-maximal inhibitory concentration (IC50) in the test with HL-60 [2] and with HL-60 [3] was greater than 1000 µM throughout.
`Cc1cn(C2OC(COC(c3ccccc3)(c3ccccc3)c3ccccc3)C(N=[N+]=[N-])C2F)c(=O)[nH]c1=O` (centres undefined): the outcome in the test on H9 [1] was inactive. Further, the 50% inhibitory concentration (IC50) with HL-60 [2] and in the test on HL-60 [3] was greater than 1000 µM throughout.
In the case of `Cc1cn2c(nc1=O)OC1CC(COC(c3ccccc3)(c3ccccc3)c3ccccc3)OC12` (centres undefined), the outcome with H9 [1] was inactive. Also, the IC50 in the test with HL-60 [2] and in the test with HL-60 [3] was greater than 1000 µM each time.
In the case of `Cc1cn([C@@H]2O[C@H](CO)[C@@H](F)[C@H]2F)c(=O)[nH]c1=O`, in the test with H9 [1], the result was inactive. For the same compound, the IC50 with HL-60 [2] and in the test on HL-60 [3] was greater than 1000 µM in each case.
Regarding `Cc1cn(C2OC(COC(c3ccccc3)(c3ccccc3)c3ccccc3)CC2F)c(=O)nc1N` (centres undefined), the result in the test with H9 [1] was inactive. The IC50 in the test with HL-60 [2] and with HL-60 [3] was greater than 1000 µM in each case.
`Cc1cn([C@@H]2O[C@H](CO)[C@@H](O)[C@@H]2F)c(=O)[nH]c1=O` [5-METHYL-2'-FLUOROARAURACIL]: the result with H9 [1] was inactive. Also, the IC50 with HL-60 [2] and in the test with HL-60 [3] was greater than 1000 µM each time.
In the case of `Cc1cn2c(nc1=O)O[C@@H]1[C@H](F)[C@H]2O[C@@H]1COC(c1ccccc1)(c1ccccc1)c1ccccc1`, the outcome in the test on H9 [1] was inactive. In addition, the IC50 in the test with HL-60 [2] and in the test with HL-60 [3] was greater than 1000 µM throughout.
With `Cc1cn(C2OC(COC(c3ccccc3)(c3ccccc3)c3ccccc3)CC2O)c(=O)[nH]c1=O` (centres undefined), in the test on H9 [1], the result was inactive. The IC50 in the test on HL-60 [2] and in the test on HL-60 [3] was greater than 1000 µM each time.
Turning to `Cc1cn(C2OC(COC(=O)c3ccccc3)C(F)C2F)c(=O)[nH]c1=S` (centres undefined), the result with H9 [1] was inactive. Moreover, the half-inhibitory concentration (IC50) in the test on HL-60 [2] and in the test with HL-60 [3] was greater than 1000 µM each time.
With `CC(=O)OCC1OC(n2cc(C)c(=O)[nH]c2=O)CC1F` (centres undefined), the outcome in the test on H9 [1] was inactive. Moreover, the IC50 with HL-60 [2] and with HL-60 [3] was greater than 1000 µM in each case.
In the case of `Cc1cn([C@@H]2O[C@H](COC(c3ccccc3)(c3ccccc3)c3ccccc3)[C@@H](OS(C)(=O)=O)[C@H]2OS(C)(=O)=O)c(=O)[nH]c1=O`, the outcome with H9 [1] was inactive. The IC50 with HL-60 [2] and in the test on HL-60 [3] was greater than 1000 µM in each case.
Turning to `Cc1cn([C@@H]2O[C@H](COC(=O)c3ccccc3)[C@@H](OS(C)(=O)=O)[C@@H]2F)c(=O)[nH]c1=O`, the result with H9 [1] was inactive. In addition, the IC50 in the test on HL-60 [2] and in the test with HL-60 [3] was greater than 1000 µM throughout.
As for `Cc1cn(C2OC(COC(c3ccccc3)(c3ccccc3)c3ccccc3)C(F)C2F)c(=O)[nH]c1=O` (centres undefined), the outcome with H9 [1] was inactive. For the same compound, the IC50 with HL-60 [2] and with HL-60 [3] was greater than 1000 µM throughout.
As for `Cc1cn([C@@H]2O[C@H](COC(c3ccccc3)(c3ccccc3)c3ccccc3)[C@@H](OS(C)(=O)=O)[C@@H]2F)c(=O)[nH]c1=O`, the result with H9 [1] was inactive. Besides, the IC50 in the test on HL-60 [2] and in the test on HL-60 [3] was greater than 1000 µM each time.
For the compound `Cc1cn(C2OC(COC(c3ccccc3)(c3ccccc3)c3ccccc3)C(F)C2N=[N+]=[N-])c(=O)[nH]c1=O` (centres undefined), the result with H9 [1] was inactive. Besides, the IC50 in the test on HL-60 [2] and with HL-60 [3] was greater than 1000 µM in each case.
In the case of `Nc1ccn([C@@H]2O[C@H](CO)C[C@@H]2F)c(=O)n1`, the result with H9 [4] was Active.
For the compound `Cc1cn([C@@H]2O[C@H](CO)[C@@H](OC(c3ccccc3)(c3ccccc3)c3ccccc3)[C@H]2OC(c2ccccc2)(c2ccccc2)c2ccccc2)c(=O)[nH]c1=O`, the IC50 with HL-60 [2] and in the test on HL-60 [3] was greater than 1000 µM in each case. Besides, the result with H9 [5] was inactive.
Regarding `Cc1cn([C@H]2C[C@H](F)[C@@H](CO)O2)c(=O)[nH]c1=O`, in the test on H9 [4], the result was Active.
Take `Cc1cn([C@@H]2O[C@H](CO)C=C2F)c(=O)[nH]c1=O`: the result in the test with H9 [1] was inactive. The IC50 in the test with HL-60 [2] and in the test on HL-60 [3] was greater than 1000 µM in each case.
For the compound `Cc1cn([C@@H]2O[C@H](CO)[C@@H](N=[N+]=[N-])[C@@H]2F)c(=O)[nH]c1=O`, the result in the test on H9 [1] and in the test on MT4 was inactive.

Values taken from ChEMBL document CHEMBL1125694, “Fluorinated sugar analogues of potential anti-HIV-1 nucleosides” (J Med Chem, 1991).
